For assay [1], the system named is Trypanosoma cruzi. Put plainly: Antitrypanosomal activity against Trypanosoma cruzi Y infected in CD8+ T-lymphocyte knockout C57BL/6 mouse assessed as occurrence of subpatent level of parasitemia at 20 mg/kg/day, po administered twice daily for 20 consecutive days measured 60 days post infection. Format: functional, organism-based. A digest of the protocol:
(§1)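 Ip infection was 5,000 Y-strain blood trypomastigotes. From 4 dpi mice got 20 mg/kg/day orally in two daily doses (2% methylcellulose/0.5% Tween 80) for 20 days. Fresh tail blood was examined microscopically, daily from 4–16 dpi and every other day to 60 dpi. Reactivation was scored as return of patent parasitemia after treatment. Parasitemia curves were compared by Mann-Whitney.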

Assay [2] deals with Trypanosoma cruzi. Put plainly: Antitrypanosomal activity against Trypanosoma cruzi Y infected in CD8+ T-lymphocyte knockout C57BL/6 mouse assessed as number of mouse with reactivated parasite at 100 mg/kg/day, po administered once daily for 20 consecutive days measured 60 days post infection. The assay is classed as functional. A digest of the protocol:
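Mice infected ip with 5,000 Y-strain blood trypomastigotes. From day 4 they were given drug orally in water with gum arabic for 20 days. Reactivation was scored as reappearance of circulating parasites after treatment ended, seen by microscopy of fresh tail blood. Sampling was daily from day 4 to 16 and then every other day up to day 60.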

Assay [3] concerns Trypanosoma cruzi. Kind of assay: Antitrypanosomal activity against Trypanosoma cruzi Y infected in B-lymphocyte knockout C57BL/6 mouse assessed as number of mouse with reactivation of infection at 100 mg/kg/day, po administered once daily for 20 consecutive days measured 22 days post infection. The assay is classed as functional, organism-based. A digest of the protocol: (§2)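 Ip infection was 5,000 Y-strain blood trypomastigotes. Oral dosing at 100 mg/kg/day, once daily in gum arabic water, ran from 4 dpi for 20 days. Parasitemia was read by microscopy of fresh tail blood, daily from 4–16 dpi, then every other day to 60 dpi. Reactivation was scored as patent parasitemia returning after treatment ended.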

Assay [4] has as its system Trypanosoma cruzi. Kind of assay: Antitrypanosomal activity against Trypanosoma cruzi Y infected in CD4+ T-lymphocyte knockout C57BL/6 mouse assessed as reactivation of parasite in mouse at 20 mg/kg/day, po administered twice daily for 20 consecutive days measured 60 days post infection. Format: functional, organism-based. The method in brief:
as §1

Assay [5] has as its system Trypanosoma cruzi. Put plainly: Antitrypanosomal activity against Trypanosoma cruzi Y infected in CD4+ T-lymphocyte knockout C57BL/6 mouse assessed as reactivation of parasite in mouse at 100 mg/kg/day, po administered once daily for 20 consecutive days measured 60 days post infection. Format: functional, organism-based. A digest of the protocol:
as §2

Assay [6] has as its system Trypanosoma cruzi. Kind of assay: Antitrypanosomal activity against Trypanosoma cruzi Y infected in C57BL/6 mouse assessed as increase in survival of mouse at 100 mg/kg/day, po administered once daily for 20 consecutive days measured 60 days post infection. The assay is classed as functional. As to conditions: 1440 h. The method in brief: (§3)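 Mice were infected ip with 5,000 blood trypomastigotes of the Y strain, kept by serial passage in Swiss-Webster mice. From 4 dpi they got 100 mg/kg/day orally once daily for 20 consecutive days, dissolved in water with gum arabic. Survival was followed to 60 dpi, with mean survival time and survival rate taken. Untreated and vehicle-treated infected mice served as controls. Rates compared by chi-square with Bonferroni.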

The test system of assay [7] is Trypanosoma cruzi. Put plainly: Antitrypanosomal activity against Trypanosoma cruzi Y infected in C57BL/6 mouse assessed as mean survival time at 100 mg/kg/day, po administered once daily for 20 consecutive days measured 60 days post infection. Format: functional. The method in brief:
as §3

For assay [8], the system named is Trypanosoma cruzi. Kind of assay: Antitrypanosomal activity against Trypanosoma cruzi Y infected in C57BL/6 mouse assessed as cure rate in mouse at 100 mg/kg/day, po administered once daily for 20 consecutive days measured 60 days post infection. Format: functional. The method in brief: (§4)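 Mice infected ip with 5,000 blood trypomastigotes (Y strain kept by serial passage in Swiss-Webster mice). Oral dosing started day 4 post-infection and ran 20 consecutive days, drug dissolved in water with gum arabic. Fresh tail blood was examined microscopically daily days 4–16, then every other day to day 60. Parasitemia-negative mice were bled at day 60 by orbital sinus, 0.5 ml into two tubes of LIT medium, 28°C for 30–60 days, then examined microscopically. Cure meant negative fresh blood plus negative hemoculture. Rates were compared by chi-square with Bonferroni.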

In assay [9] the test system is Trypanosoma cruzi. Put plainly: Antitrypanosomal activity against Trypanosoma cruzi Y infected in CD4+ T-lymphocyte knockout C57BL/6 mouse assessed as increase in survival of mouse at 100 mg/kg/day, po administered once daily for 20 consecutive days measured 60 days post infection. Format: functional. As to conditions: 1440 h. A digest of the protocol: as §3
In assay [10] the test system is Trypanosoma cruzi. Put plainly: Antitrypanosomal activity against Trypanosoma cruzi Y infected in CD4+ T-lymphocyte knockout C57BL/6 mouse assessed as mean survival time at 100 mg/kg/day, po administered once daily for 20 consecutive days measured 60 days post infection. The assay is classed as functional. The method in brief: as §3
For assay [11], the system named is Trypanosoma cruzi. Put plainly: Antitrypanosomal activity against Trypanosoma cruzi Y infected in CD4+ T-lymphocyte knockout C57BL/6 mouse assessed as cure rate in mouse at 100 mg/kg/day, po administered once daily for 20 consecutive days measured 60 days post infection. Format: functional. A digest of the protocol:
as §4

The subject of assay [12] is Trypanosoma cruzi. Put plainly: Antitrypanosomal activity against Trypanosoma cruzi Y infected in CD8+ T-lymphocyte knockout C57BL/6 mouse assessed as increase in survival of mouse at 100 mg/kg/day, po administered once daily for 20 consecutive days measured 60 days post infection. The assay is classed as functional. As to conditions: 1440 h. The method in brief:
as §3

For assay [13], the system named is Trypanosoma cruzi. Kind of assay: Antitrypanosomal activity against Trypanosoma cruzi Y infected in CD8+ T-lymphocyte knockout C57BL/6 mouse assessed as mean survival time at 100 mg/kg/day, po administered once daily for 20 consecutive days measured 60 days post infection. The assay is classed as functional. The method in brief: as §3
The subject of assay [14] is Trypanosoma cruzi. Put plainly: Antitrypanosomal activity against Trypanosoma cruzi Y infected in CD8+ T-lymphocyte knockout C57BL/6 mouse assessed as cure rate in mouse at 100 mg/kg/day, po administered once daily for 20 consecutive days measured 60 days post infection. Format: functional. The method in brief: as §4
Assay [15] concerns Trypanosoma cruzi. Kind of assay: Antitrypanosomal activity against Trypanosoma cruzi Y infected in B-lymphocyte knockout C57BL/6 mouse assessed as increase in survival of mouse at 100 mg/kg/day, po administered once daily for 20 consecutive days measured 60 days post infection. The assay is classed as functional. The note with it: 1440 h. The method in brief: as §3
Assay [16] relates to Trypanosoma cruzi. Put plainly: Antitrypanosomal activity against Trypanosoma cruzi Y infected in B-lymphocyte knockout C57BL/6 mouse assessed as mean survival time at 100 mg/kg/day, po administered once daily for 20 consecutive days measured 60 days post infection. The assay is classed as functional. The method in brief: as §3
Assay [17] deals with Trypanosoma cruzi. Kind of assay: Antitrypanosomal activity against Trypanosoma cruzi Y infected in B-lymphocyte knockout C57BL/6 mouse assessed as cure rate in mouse at 100 mg/kg/day, po administered once daily for 20 consecutive days measured 60 days post infection. Format: functional. The method in brief:
as §4

The subject of assay [18] is Trypanosoma cruzi. Kind of assay: Antitrypanosomal activity against Trypanosoma cruzi Y infected in CD4+ T-lymphocyte knockout C57BL/6 mouse assessed as occurrence of subpatent parasitemia level in mouse at 20 mg/kg/day, po administered twice daily for 20 consecutive days measured 4 to 24 days post infection. The assay is classed as functional, organism-based. The method in brief: as §1

For assay [19], the system named is Trypanosoma cruzi. Put plainly: Antitrypanosomal activity against Trypanosoma cruzi Y infected in CD4+ T-lymphocyte knockout C57BL/6 mouse assessed as occurrence of subpatent parasitemia level in mouse at 100 mg/kg/day, po administered once daily for 20 consecutive days measured 4 to 24 days post infection. The assay is classed as functional, organism-based. A digest of the protocol:
as §2

The subject of assay [20] is Trypanosoma cruzi. Put plainly: Antitrypanosomal activity against Trypanosoma cruzi Y infected in CD4+ T-lymphocyte knockout C57BL/6 mouse assessed as reactivation of parasite in mouse at 100 mg/kg/day, po administered once daily for 20 consecutive days measured 11 days post infection. The assay is classed as functional, organism-based. The method in brief: as §2
Assay [21] relates to Trypanosoma cruzi. Kind of assay: Antitrypanosomal activity against Trypanosoma cruzi Y infected in CD8+ T-lymphocyte knockout C57BL/6 mouse assessed as occurrence of subpatent level of parasitemia at 100 mg/kg/day, po administered once daily for 20 consecutive days measured 60 days post infection. Format: functional, organism-based. The method in brief:
as §2

In assay [22] the test system is Trypanosoma cruzi. Put plainly: Antitrypanosomal activity against Trypanosoma cruzi Y infected in CD8+ T-lymphocyte knockout C57BL/6 mouse assessed as occurrence of low level of circulating parasites at 100 mg/kg/day, po administered once daily for 20 consecutive days measured 15 days after the end of treatment.

Activity calls are given as the source filed them. The calls are words filed in the database; no cut-off is given here.

In the case of `O=C(Cn1ccnc1[N+](=O)[O-])NCc1ccccc1` [BENZNIDAZOLE], the result in [1], in [18], in assay [19], in assay [21] and in assay [22] was Active. In addition, the Activity in [2] is listed as 22%; in assay [8] it was 86%; in [11], 0%; in assay [14] it was 66%; in [17], 22%. Further, the result in assay [3], in assay [4], in assay [5] and in assay [20] was inactive. Further, the survival at 100 mg/kg/day in assay [6] amounted to 100%; in assay [9], 6%; in [12], 86%; in assay [15], 67%. Moreover, the MST was >60 days in assay [7], 53.7 days in assay [10], 58.8 days in assay [13] and 59.3 days in assay [16].
